# From PubChem
# A selection: hits, their analogues and other compounds. The true share with any hit is near 1.1%.
# S1P4 antag – blocks the human S1P4 receptor | O95977 | 220,000 tested, 0.26% active | inhibition, % at 4.98 µM | S1P4-expressing cells, antagonist mode, reporter read-out; in the data active = inhibition above about 29%
# Target sequence (O95977 whole entry, looked up): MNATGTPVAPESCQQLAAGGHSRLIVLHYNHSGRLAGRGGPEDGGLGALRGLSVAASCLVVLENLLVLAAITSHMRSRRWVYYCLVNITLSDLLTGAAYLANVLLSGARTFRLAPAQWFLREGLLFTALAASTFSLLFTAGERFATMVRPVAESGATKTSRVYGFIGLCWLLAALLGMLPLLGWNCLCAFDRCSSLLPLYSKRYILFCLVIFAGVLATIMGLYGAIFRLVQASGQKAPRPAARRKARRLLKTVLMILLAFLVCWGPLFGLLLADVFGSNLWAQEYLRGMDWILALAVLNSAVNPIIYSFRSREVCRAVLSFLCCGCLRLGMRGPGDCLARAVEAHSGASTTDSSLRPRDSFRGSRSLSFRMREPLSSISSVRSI
# S1P3 antagonist – blocks the human S1P3 receptor | Q99500 | CHO S1P3 NFAT-BLA reporter, FRET fluorescence, antagonist mode | inhibition, % at 4.98 µM | 170,000 tested, 0.27% active;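 active = inhibition above the plate cutoff, the mean inhibition of test wells on that plate plus 3 SD, cut at about 28% in these data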;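 note: cells challenged with S1P at its EC80 of 0.8 µM; blue over green emission ratio from cleaved BLA substrate after 4 h stimulation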
# S1P4 ag – activates the human S1P4 receptor | 220,000 tested, 0.35% active | S1P4-expressing cell line, agonist reporter assay | activation, % at 4.98 µM | AID 1509; in the data active = activation above about 11%
# TNAP act hi DEA – TNAP (human) activation, high acceptor | purified TNAP, CDP-star luminescence, 1 M DEA, 30 min; active compounds read high; 0 = EDTA background, 1 = DMSO-only activity | activation factor at 20 µM | 200,000 tested, under 10 active;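 active = activation factor at least 2 at 20 µM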
#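 Test system – human TNAP · Doses – 20 µM single point · Incubation – 30 min, room temperature · Signal – luminescent substrate turnover signal · Read-out basis – activation factor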
# TNAP inh noacc – TNAP (human) inhibition, acceptor-free conditions; P05186; purified TNAP, CDP-star luminescence, 30 min; inhibition, % at 20 µM; 200,000 tested, 0.26% active; AID 1012;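 active = tissue-nonspecific alkaline phosphatase inhibition above about 50% at 20 µM in the single-dose screen, limit read from the data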
# TNAP inh hiacc – inhibitors of human TNAP at high phosphate acceptor concentration; P05186; 200,000 tested, 0.03% active; inhibition, % at 20 µM; purified TNAP, CDP-star luminescence, 1 M DEA;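 active = over 50% inhibition of tissue-nonspecific alkaline phosphatase at 20 µM in the single-dose screen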
# S1P4 antag conf – confirmation of human S1P4 receptor antagonists; shares compounds with S1P4 antag; S1P4-expressing cell line, antagonist mode, reporter read-out; inhibition, % at 4.98 µM; 520 tested, 71% active; AID 1524; in the data active = inhibition above about 30%
# S1P1 antagonist – human S1P1 antagonism as S1P4 antagonist counter-screen; shares compounds with S1P4 antag; cell-based S1P1 antagonist counterscreen, inhibition; inhibition, % at 4.98 µM; 520 tested, 37% active; in the data active = inhibition above about 40%;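 note: receptor stimulated with S1P near its EC80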
# Numbers stand for hits; . = inactive; / = no result given.
SMILES,S1P4 antag,S1P3 antagonist,S1P4 ag,TNAP act hi DEA,TNAP inh noacc,TNAP inh hiacc,S1P4 antag conf,S1P1 antagonist
CC1(C)C(=O)Nc2ccccc2N1C(=O)Cn1ncc(Cl)c(Cl)c1=O,95,.,.,/,/,/,87,.
Cc1cc2c(c(N3CCOCC3)n1)C(=O)OC2,35,/,.,.,.,.,.,.
O=c1/c(=C/c2cccc3ccccc23)sc2ncnn12,.,.,.,.,.,.,/,/
CSc1sc(C(=O)NC(=O)NCc2ccncc2)c(C)c1-c1ccon1,.,.,.,/,/,/,/,/
CC(C)C(c1nnnn1Cc1ccccc1)N(Cc1ccco1)Cc1cccs1 (configuration not stated),.,.,.,.,.,.,/,/
O=C(O)CCC(=O)N1CCN(c2ncccn2)CC1,.,.,.,/,/,/,/,/
Cc1ccc2cccc(OCC(=O)N3CC(C)CC(C)C3)c2n1 (configuration not stated),.,.,.,.,.,.,/,/
Cc1cc(C(=O)N/N=C/c2c(C)nn(-c3ccccc3)c2C)c(C)o1,.,.,.,/,/,/,/,/
Cc1cc(N2CCOCC2)ccc1/C=C\[N+](=O)[O-],39,.,.,.,.,.,82,.
Cc1ncc(CO)c(/C=N/NC(=O)c2ccc(Br)cc2)c1O,.,.,.,.,.,.,/,/
O=C(Nc1ccc2cn[nH]c2c1)c1c(Cl)cccc1Cl,.,.,.,.,.,.,/,/
CCC(C)(C)c1ccc(OCCCC[n+]2cccc(C)c2)c(C(C)(C)CC)c1,.,.,.,.,.,.,/,/
CCCCS(=O)(=O)/C=C\C=C/S(=O)(=O)CCCC,99,/,.,.,.,.,117,62
N#Cc1c(/N=C/c2ccc(Br)s2)sc2c1CCC2,.,/,.,.,.,.,/,/
COc1ccc(NC(=O)C(Cl)=C(Cl)Cl)cn1,.,.,.,.,.,.,/,/
Nc1ncnc2c1ncn2C1OC(CO)C(O)C1O (configuration not stated),39,.,.,.,.,.,67,41
Cc1ccc(C)c(S(=O)(=O)Nc2ccc(O)c(Sc3ncn[nH]3)c2)c1,.,.,.,/,/,/,/,/
CCOc1ccc(C(=O)OCC(=O)Nc2cc(C)on2)cc1OCC,.,/,.,.,.,.,/,/
Brc1ccc(-c2nnc(Cc3ccccc3)o2)cc1,.,.,.,/,/,/,/,/
Cc1ccccc1OCCN1C(=O)NC2(CCc3ccccc32)C1=O (configuration not stated),36,.,.,.,.,.,.,.
NCCCCCC(=O)Nc1ccncc1,.,.,.,/,/,/,/,/
CC#CC#Cc1cccc(=O)o1,.,.,.,/,/,/,/,/
CCCC(=O)N(C1CC(C)C(C#N)(C#N)C1(C#N)C#N)N(C)C (configuration not stated),43,.,.,/,/,/,107,.
O=C1NC(=O)C2(COC(c3cccc([N+](=O)[O-])c3)OC2)S1 (configuration not stated),.,.,.,.,.,.,/,/
COC(=O)c1cn(Nc2ncc(C(F)(F)F)cc2Cl)c(=O)c2ccccc12,38,/,.,.,.,.,31,.
SMILES,S1P4 antag,S1P3 antagonist,S1P4 ag,TNAP act hi DEA,TNAP inh noacc,TNAP inh hiacc,S1P4 antag conf,S1P1 antagonist
COC(=O)c1cc(-c2cccc(OC)c2)n[nH]1,.,.,.,.,.,.,/,/
CCC(=O)N1CCN(c2ccc(NC(=O)c3ccc([N+](=O)[O-])o3)cc2Cl)CC1,56,.,.,.,.,.,113,44
O=C(CCSc1ccccc1)NC1CCCCCC1,43,.,.,.,.,.,.,.
CCN1CCN(c2ccc(NC(=O)c3ccc([N+](=O)[O-])o3)cc2Cl)CC1,86,.,.,.,.,.,75,67
O=C(Cn1ncc(Cl)c(Cl)c1=O)N1CCOCC1,44,.,.,.,.,.,60,.
O=C(Nc1ccc(S(=O)(=O)N2CCOCC2)cc1)c1ccc([N+](=O)[O-])o1,68,.,.,/,/,/,85,.
O=C(CCNc1n[nH]c(=O)[nH]c1=O)N/N=C/c1ccc(C(F)(F)F)cc1,.,.,.,.,.,.,/,/
CCNc1nc(NC(C)(C)C)nc(N2CCCCC2)n1,44,.,.,.,.,.,92,.
Cc1[nH]n(-c2ccccc2)c(=O)c1/C=N/NC(=O)c1cccc([N+](=O)[O-])c1,.,/,.,.,.,.,/,/
CC(C)(C)n1nc2c(c1NC(=O)c1ccccc1)CS(=O)(=O)C2,.,.,.,.,.,.,/,/
O=C(Cn1ncc(Cl)c(Cl)c1=O)N1CCc2ccccc21,79,.,.,.,.,.,118,94
O=C1C(Cl)=C(Nc2ccc3cn[nH]c3c2)C(=O)c2ccccc21,62,.,.,/,/,/,95,91
Cc1ccc(Nc2nc(/N=C/NO)n[nH]2)cc1C,.,.,.,.,.,.,/,/
Cc1ccc(N/C(N)=N/c2nc(C)cc(N3CCCCC3)n2)c(C)c1,45,.,.,.,.,.,45,.
O=C(NCc1cccnc1)C(=O)N/N=C/c1ccc([N+](=O)[O-])cc1,30,.,.,.,.,.,.,.
COc1ccc(S(=O)(=O)Nc2ccccc2)cc1OC,.,/,.,.,.,.,/,/
CC(=O)N(C1=C(Cl)C(=O)c2ccccc2C1=O)C1CCCCC1,52,.,.,/,/,/,115,61
O=C(NCCOCCNC(=O)OCc1ccccc1)OCc1ccccc1,.,.,.,.,.,.,/,/
Cc1cc(Cl)n2c(nc3cc(F)c(F)cc32)c1C#N,31,.,.,.,.,.,112,81
COc1ccccc1Sc1nc(-c2ccccn2)ncc1OC,.,.,.,.,.,.,/,/
C=CCOc1ccccc1CN1CCCC(CCC(=O)N(C)CCc2ccccn2)C1 (configuration not stated),.,.,.,.,.,.,/,/
COC(=O)CCn1nc(-c2ccc(C)cc2)c2ccccc2c1=O,.,.,.,.,.,.,/,/
COc1cccc(NC(=O)CN(C)C(C)C(=O)Nc2ccc(S(=O)(=O)N3CCCC3)cc2)c1 (configuration not stated),.,.,.,.,.,.,/,/
O=C(Cn1ncc(Cl)c(Cl)c1=O)N1CCN(Cc2ccccc2)CC1,71,.,.,.,.,.,118,61
N/C(=N\OC(=O)COc1ccc2ccccc2c1Br)c1ccncc1,.,.,.,.,.,.,/,/
O=c1[nH]sc2ccccc12,32,.,.,.,.,.,91,.
